# Tests used:
# [1] = read-out: KD of haem binding; cited from earlier work
# [2] = system: S. meliloti; assay: ICP-MS total iron content of cells; format: cell-based, Sinorhizobium meliloti; conditions: 2 μM NCR247, ICP-MS, normalized to protein
# Outline: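 Equal numbers of cells are pelleted for ICP-MS metal analysis. Protein is measured from the same number of cells, and metal content is normalised to protein.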
# [3] = system: Porphyromonas gingivalis 2561; assay: Cell viability assay, P. gingivalis; format: cell-based
# [4] = system: Cytochrome c; assay: UV-Vis test of haem sequestration from Cytochrome c; format: binding; conditions: excess NCR247 added to Cytochrome c, UV-Vis spectrum
# [5] = system: S. meliloti bacteroids isolated from M. truncatula nodules; assay: 55Fe uptake by isolated bacteroids; format: cell-based, Sinorhizobium meliloti; conditions: bacteroids from nodules of plants inoculated with wild type S. meliloti, NCR247 treated
# [6] = UV-Vis spectroscopy of haem binding to synthesized peptide; conditions: haem reduced by excess sodium dithionite, anaerobic chamber
# Outline: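 Hemin is dissolved in 0.1 M NaOH and used within 30 min. Its stock concentration is set by pyridine hemochrome absorbance at 557 nm (ε 34.7 mM⁻¹ cm⁻¹). Peptide and haem are mixed in water (pH 7.4) in 96-well plates. After shaking at 100 rpm for 15 s, spectra are recorded from 300 to 700 nm in 5 nm steps on a plate reader.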
# [7] = system: S. meliloti; assay: Growth curve in minimal medium; format: cell-based, Sinorhizobium meliloti; conditions: 2 μM NCR247, OD 600 nm, 30° C
# Outline: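 Strain RM1021 or its mutants are first grown in LBMC (LB with 2.5 mM CaCl₂ and 2.5 mM MgSO₄, 200 μg/ml streptomycin, 30°C). Overnight cultures are washed and subcultured 1:100 into minimal medium, either iron-free or with the stated iron, Mn or Zn supplement. Cultures shake continuously at 150 rpm and 30°C in a plate reader, with OD600 read every 60 min.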
# [8] = system: iron uptake genes (hmuP) and rirA in S. meliloti; assay: qRT-PCR of iron-related genes; format: cell-based, Sinorhizobium meliloti
# Outline: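 Cells are grown in LB to OD600 0.2, pelleted and resuspended for 1 h in minimal medium with or without FeSO₄, then exposed to peptide for 30 min. Transcript levels are measured by qRT-PCR and expressed as starting quantities normalised to the reference gene SMc00128.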
# [9] = system: S. meliloti; assay: Radioactive 55Fe uptake assay; format: cell-based, Sinorhizobium meliloti
# Outline: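 Cells are grown in LB to OD600 0.2, pelleted and held 1 h in minimal medium with 5 μM FeSO₄. Then 2 μM peptide and 100 μM sodium ascorbate are added for 30 min. At time 0, 1 μM ⁵⁵FeCl₃ with ascorbate is added. Timed 1 ml samples are quenched in ice-cold buffer (0.1 M Tris, 1 mM ascorbate, 100 μM FeSO₄, pH 6.0) and vacuum-filtered on 0.45 μm filters. Filters are scintillation-counted, and counts are normalised to protein.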
# [10] = system: Aβ (1-42)-haem complex; assay: Peroxidase assay; format: biochemical, human; conditions: equimolar addition of NCR247, TMB substrate, 370 nm and 652 nm
# Outline: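 Haem complex, with or without equimolar peptide, is added to TMB substrate solution (TMB:peroxide 1:1) in 96-well plates. Reaction progress is followed in a plate reader by absorbance at 370 and 652 nm. Values are the mean of three independent replicates ± s.d.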
substance,measurement,setting,value
Aβ(1-42): human Aβ(1-42) amyloid peptide [reference compound],Kd,[1],0.14 µM
RNGCIVDPRCPYQQCRRPLYCRRR [NCR247],total iron content of the cells,[2],elevated total iron content
same,growth / viable cell number of Porphyromonas gingivalis,[3],can prevent the growth
same,sequestration of cytochrome haem,[4],cannot sequester cytochrome haem
same,uptake of Fe55 by bacteroids compared with untreated,[5],increase uptake of Fe^55
same,binding of Fe(II) ferrous haem,[6],binds
same,growth rate of S. meliloti,[7],reduction in growth rate
same,rirA transcription,"[8]; wild type S. meliloti, 2 μM NCR247 for 30 mins",reduced
same,transcript levels of iron uptake genes,"[8]; wild type S. meliloti, iron-replete medium, NCR247 treatment 30 mins",increase in transcript levels of iron uptake genes
same,expression of hmuP in ΔbacA strain,"[8]; ΔbacA S. meliloti, 2 μM NCR247 for 30 mins",very little change in expression of hmuP
same,import of 55Fe,"[9]; wild type S. meliloti, medium with sufficient iron (5 μM FeSO4), 2 μM NCR247, mean of three biological replicates",markedly increased
same,uptake of 55Fe in irr deletion mutant compared to wild type,"[9]; Δirr S. meliloti, NCR247 treated",diminished
same,peroxidase activity of Aβ (1-42)-haem complex,[10],quenches its peroxidase activity
serum albumin,Kd,[1],40 µM
